# Sampled rows, rich in hits. Any-hit rate of the full collection: about 4.7%.
# ADAM17 inh: ADAM17 inhibition, QFRET primary screen | recombinant ADAM17, EDANS/DABCYL FRET peptide cleavage | inhibition, % at 6.95 µM | 370,000 tested, 0.83% active;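 active = inhibition above the mean of compounds lying between control limits plus 3 SD, set per campaign, cut at about 8.5% in these data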;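 also: 0% = DMSO-only wells as the low control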
# ADAM10 inh: ADAM10 inhibition, QFRET primary screen; 370,000 tested, 0.62% active; recombinant ADAM10, EDANS/DABCYL FRET peptide cleavage, 3 h; O14672; inhibition, % at 7 µM; AID 720582;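 active = inhibition above a per-campaign cutoff equal to the mean of compounds falling between control-based bounds plus 3 SD, cut at about 20% in these data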;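 also: 0% = DMSO wells while the 100% control is not disclosed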
# Target sequence (O14672 214-748 limits assumed): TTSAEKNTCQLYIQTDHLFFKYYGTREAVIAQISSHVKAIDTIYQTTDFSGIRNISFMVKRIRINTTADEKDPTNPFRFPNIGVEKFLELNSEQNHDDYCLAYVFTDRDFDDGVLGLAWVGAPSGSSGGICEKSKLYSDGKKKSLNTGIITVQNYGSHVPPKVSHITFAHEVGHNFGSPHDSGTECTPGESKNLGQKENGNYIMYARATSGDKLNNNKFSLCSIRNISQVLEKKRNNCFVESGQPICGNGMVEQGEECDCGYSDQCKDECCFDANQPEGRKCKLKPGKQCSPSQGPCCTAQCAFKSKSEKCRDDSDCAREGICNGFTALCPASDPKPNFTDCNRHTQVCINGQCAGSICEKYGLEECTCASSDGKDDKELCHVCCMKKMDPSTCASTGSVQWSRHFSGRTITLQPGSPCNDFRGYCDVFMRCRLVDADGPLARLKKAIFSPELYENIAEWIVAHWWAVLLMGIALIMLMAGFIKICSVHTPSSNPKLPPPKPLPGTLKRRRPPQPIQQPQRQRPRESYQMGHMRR
# MT1-MMP act inh: MT1-MMP (human) activation inhibition; 360,000 tested, 0.061% active; GFP/RFP ratio change, % at 20 µM; HT1080 RFP-PRO-GFP cells, GFP/RFP ratio fluorescence, overnight; percent of plate control window, DMSO zero;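 active = GFP/RFP ratio change of at least 30% with cell ATP level not reduced by more than half and red fluorescence within 50% of control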
#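 Assay system: HT1080 RFP-PRO-GFP cells | Dosing: 20 µM single dose, 1% DMSO | Incubation: Cells overnight before dosing, compound overnight, 37 °C, 5% CO2 | Evaluation: GFP/RFP fluorescence ratio | Control set: DMSO-only wells and HT1080 RFP-L50D-GFP cell wells as references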
# SKN-1 block: inhibitors of C. elegans SKN-1 | 360,000 tested, 0.49% active | C. elegans VP596 Pgst-4::GFP/RFP ratio, acrylamide-induced, 24 h | inhibition, % at 21.8 µM | AID 624304;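 active = interference check ratio from 0.5 to 1.5 plus GFP to RFP signal ratio inhibition reaching or exceeding a fixed threshold, cut at about 30% in these data, passing the limit was not always enough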
# GRIN3A LBD mod: modulators (binders) of human NR3A ligand-binding domain | NR3A LBD differential scanning fluorimetry, Tm shift; 0% = protein alone, 100% = glycine-bound protein | Tm shift relative to glycine control, % at 25 µM | AID 1259313 | 340,000 tested, 2.5% active;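 active = melting temperature shift of at least 10% of the positive control shift, at one fixed dose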
# MPTP inh: blocks calcium-induced mitochondrial swelling. isolated mouse mitochondria, Ca2+ swelling absorbance, 30 min. inhibition, % at 10 µM. 360,000 tested, 1.4% active. AID 602449;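 active = inhibition of 50% or more, scaled per plate between neutral and stimulator controls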;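 also: 0% = DMSO wells given calcium and 100% = 1 mM EGTA wells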
# ADAM10 confirm: confirmation of inhibitors of human ADAM10. AID 743208. 2,100 tested, 1% active. shares compounds with ADAM10 inh. inhibition, % at 6.95 µM. ADAM10 QFRET peptide cleavage, EDANS fluorescence;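 active = inhibition above about 20% chosen separately for each screening run, limit read from the data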;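 also: 0% = DMSO wells and 100% = marimastat wells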
# ADAM17 ctr: counter-screen for ADAM10 exosite inhibitors: inhibitors of human ADAM17; 2,100 tested, 0.5% active; ADAM17 QFRET peptide cleavage, EDANS fluorescence; shares compounds with ADAM10 inh; inhibition, % at 6.95 µM;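 active = mean triplicate inhibition above the solvent-only control wells' mean plus 3 SD, cut at about 12% in these data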;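 also: 0% = DMSO wells and 100% = marimastat wells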
# ADAM10 counter: counter-screen for ADAM17 exosite inhibitors: inhibitors of human ADAM10; inhibition, % at 6.95 µM; shares compounds with ADAM17 inh; AID 743256; recombinant ADAM10, EDANS/DABCYL FRET peptide cleavage, 3 h; 2,900 tested, 47% active;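 active = mean inhibition over the triplicate runs exceeds the activity threshold set in the earlier primary screen, cut at about 20% in these data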;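 also: 0% = DMSO wells and 100% = marimastat wells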
# ADAM17 confirm: confirmation of inhibitors of human ADAM17; shares compounds with ADAM17 inh; recombinant ADAM17, EDANS/DABCYL QFRET peptide cleavage; inhibition, % at 6.95 µM; 2,900 tested, 65% active;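 active = mean inhibition across replicates above the hit cutoff set in the primary screen, cut at about 8.5% in these data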;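 also: 0% = DMSO wells and 100% = marimastat wells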
# * marks the source's active call; other numbers are inactive results; i = inactive; x = not tested or not shown.
SMILES,ADAM17 inh,ADAM10 inh,MT1-MMP act inh,SKN-1 block,GRIN3A LBD mod,MPTP inh,ADAM10 confirm,ADAM17 ctr,ADAM10 counter,ADAM17 confirm
COc1ccc(C=C(c2nc3ccccc3s2)c2nc3ccccc3s2)cc1O,8.6*,20*,-24,7,0,1,8,3,25*,14*
CCOC(=O)c1c(Nc2ccc(Cl)cc2)sc(/C=C2\C=Nc3ccccc32)c1O,-2,-9,-28,11,-4,5,x,x,x,x
CC(C)(C)c1ccc(OCCC(=O)Nc2cccc(S(=O)(=O)N3CCOCC3)c2)cc1,15*,32*,0,-13,-2,0,5,4,32*,19*
O=C(NCCCN1CCOCC1)/C(=C/c1ccc(-c2cccc([N+](=O)[O-])c2)o1)NC(=O)c1ccccc1,0,-5,-3,14,x,0,x,x,x,x
O=C(CCc1ccccc1)Nc1ccncc1,1,-1,-3,4,-13,0,x,x,x,x
CC(C)(C)OC(=O)N1CCCC(C(=O)Nc2cccc(C(=O)NCCCCc3ccccc3)c2)C1 (configuration not stated),13*,22*,-1,-3,-2,2,3,1,18,12*
Cc1cccc(NC(=S)N/N=C/c2ccc([N+](=O)[O-])s2)c1,13*,26*,-31,44*,6,6,8,4,23*,15*
O=C(c1ccco1)N1CCN(C2c3ccccc3-c3ccccc32)CC1,0,-13,-4,-3,0,8,x,x,x,x
Cc1ccc(C(=O)C2C(=O)c3ccccc3C2=O)cc1,-4,1,-183,-6,-1,1,x,x,x,x
Cc1ccc(NC(=O)c2nc[nH]c2C(=O)N[C@@H](C)C(=O)OC(C)(C)C)cc1,14*,27*,3,0,-11,-1,2,1,28*,12*
COCCCNC(=O)/C(C#N)=C/c1c(N2CCN(C)CC2)nc2c(C)cccn2c1=O,-211,i,-2,-14,0,-1,x,x,x,x
C=CCNC(=O)COC(=O)c1ccc(Cl)c(S(=O)(=O)N(Cc2ccccc2)c2ccccc2)c1,12*,22*,4,9,-7,17,2,2,29*,20*
COc1ccccc1-c1nnc(SC/C(O)=C(\C#N)c2nc3ccccc3[nH]2)n1C1CCCCC1,8.7*,28*,5,15,-4,7,1,0,6,5
COCCNC(=O)C1C(=O)Nc2ccccc2C(=O)N1C1CCCC1 (configuration not stated),-3,-7,0,-3,x,-1,x,x,x,x
COc1cc(/C=C/c2nc(-c3ccccc3O)n[nH]2)cc(OC)c1OC,-6,-24,0,-1,10,40,x,x,x,x
C[C@H](NC(=O)c1nc[nH]c1C(=O)N[C@@H](Cc1ccccc1)C(=O)OCc1ccccc1)C(=O)OC(C)(C)C,11*,24*,-1,-11,-13,0,10,3,26*,14*
CC(=O)C1=C(NC(=O)c2ccc(C(F)(F)F)cc2)C[C@@H]2[C@H]1C2(C)C,-7,-2,2,9,1,2,x,x,x,x
COc1ccc(CNC(=O)C(C)n2ccc3cc(S(=O)(=O)N4CCCCCC4)ccc32)cc1 (configuration not stated),12*,28*,1,-1,0,1,3,2,22*,16*
CCOC(=O)c1ccc(NC(=O)c2ccccc2)cc1,-2,0,3,10,-3,0,x,x,x,x
C=CCC[C@@H](Cc1ccc(F)cc1)C(=O)OC[C@@H]1CCCN1C(=O)[C@H](CC=C)CC(=O)N[C@H](CO)Cc1ccccc1,9.4*,27*,-3,0,-11,1,0,0,28*,12*
CCN(CC)c1ccc(NC(=O)/C=C\c2ccccc2Cl)cc1,14*,27*,9,4,26*,5,6,3,38*,19*
COc1ccc(N(CC(=O)Nc2ccc3c(c2)OCCO3)S(=O)(=O)c2cccc(C)c2)cc1,4,4,-2,7,-3,-1,x,x,x,x
CC1C(=O)C(C)C(c2cc(Br)ccc2O)NC1c1cc(Br)ccc1O (configuration not stated),15*,34*,6,9,32*,8,10,3,-257,-22
S=c1cn[nH]c2ccccc12,-6,-11,-4,20,3,0,x,x,x,x
COc1cc(/C=C2/CCc3ccccc3C2=O)cc(OC)c1OC,2,16,5,2,-3,2,x,x,x,x
COc1cc(C(O)c2nc(-c3ccc4ccccc4c3)cs2)ccc1F (configuration not stated),23*,49*,1,5,x,1,11,3,22*,15*
COc1ccc(/C=N\NC(=O)c2ccccc2)cc1COc1ccccc1,5,3,3,3,-3,0,x,x,x,x
CN(CC(=O)Nc1ccc(Cl)c(C(F)(F)F)c1)C(=O)CC1Sc2ccccc2NC1=O (configuration not stated),14*,33*,2,-2,-2,0,1,0,26*,13*
